In ChEMBL document CHEMBL2177098, “Synthesis and evaluation of novel ¹⁸F labeled 2-pyridinylbenzoxazole and 2-pyridinylbenzothiazole derivatives as ligands for positron emission tomography (PET) imaging of β-amyloid plaques” (J Med Chem, 2012):

What was measured:
[1] = tested on: Intestine; experiment: Drug uptake in ICR mouse intestine assessed per organ at 370 kBq/100 ul, iv at 30 mins by gamma-counting analysis; assay type: ADME, organism-based; settings: in vivo, 0.5 h
Summary of the method: (§1)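 Male ICR mice (5 weeks, about 20 g) got 18F tracer in saline (370 KBq per 100 μL) via tail vein; n = 5 per time point, killed at 2, 10, 30, 60 min. Organs removed and γ-counted against diluted injectate; expressed as % injected dose per organ.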

[2] = tested on: Intestine; experiment: Drug uptake in ICR mouse intestine assessed per organ at 370 kBq/100 ul, iv at 2 mins by gamma-counting analysis; assay type: ADME, organism-based; settings: in vivo; summary of the method: as §1
[3] = tested on: Stomach; experiment: Drug uptake in ICR mouse stomach assessed per organ at 370 kBq/100 ul, iv at 30 mins by gamma-counting analysis; assay type: ADME, organism-based; settings: in vivo, 0.5 h; summary of the method: as §1
[4] = tested on: Stomach; experiment: Drug uptake in ICR mouse stomach assessed per organ at 370 kBq/100 ul, iv at 10 mins by gamma-counting analysis; assay type: ADME, organism-based; settings: in vivo; summary of the method: as §1
[5] = tested on: Stomach; experiment: Drug uptake in ICR mouse stomach assessed per organ at 370 kBq/100 ul, iv at 2 mins by gamma-counting analysis; assay type: ADME, organism-based; settings: in vivo; summary of the method: as §1
[6] = tested on: Kidney; experiment: Drug uptake in ICR mouse kidney at 370 kBq/100 ul, iv at 60 mins by gamma-counting analysis; assay type: ADME, organism-based; settings: in vivo, 1 h
Summary of the method: (§2)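 Male ICR mice (5 weeks, about 20 g) got 18F tracer in saline (370 KBq per 100 μL) via tail vein; n = 5 per time point, killed at 2, 10, 30, 60 min. Organs weighed and γ-counted; percent dose per gram wet tissue from comparison with diluted injectate aliquots.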

[7] = tested on: Kidney; experiment: Drug uptake in ICR mouse kidney at 370 kBq/100 ul, iv at 30 mins by gamma-counting analysis; assay type: ADME, organism-based; settings: in vivo, 0.5 h; summary of the method: as §2
[8] = tested on: Kidney; experiment: Drug uptake in ICR mouse kidney at 370 kBq/100 ul, iv at 10 mins by gamma-counting analysis; assay type: ADME, organism-based; settings: in vivo; summary of the method: as §2
[9] = tested on: Lung; experiment: Drug uptake in ICR mouse lung at 370 kBq/100 ul, iv at 60 mins by gamma-counting analysis; assay type: ADME, organism-based; settings: in vivo, 1 h; summary of the method: as §2
[10] = tested on: Kidney; experiment: Drug uptake in ICR mouse kidney at 370 kBq/100 ul, iv at 2 mins by gamma-counting analysis; assay type: ADME, organism-based; settings: in vivo; summary of the method: as §2
[11] = tested on: Lung; experiment: Drug uptake in ICR mouse lung at 370 kBq/100 ul, iv at 10 mins by gamma-counting analysis; assay type: ADME, organism-based; settings: in vivo; summary of the method: as §2
[12] = tested on: Spleen; experiment: Drug uptake in ICR mouse spleen at 370 kBq/100 ul, iv at 60 mins by gamma-counting analysis; assay type: ADME, organism-based; settings: in vivo, 1 h; summary of the method: as §2
[13] = tested on: Spleen; experiment: Drug uptake in ICR mouse spleen at 370 kBq/100 ul, iv at 30 mins by gamma-counting analysis; assay type: ADME, organism-based; settings: in vivo, 0.5 h; summary of the method: as §2
[14] = tested on: Liver; experiment: Drug uptake in ICR mouse liver at 370 kBq/100 ul, iv at 60 mins by gamma-counting analysis; assay type: ADME, organism-based; settings: in vivo, 1 h; summary of the method: as §2
[15] = tested on: Liver; experiment: Drug uptake in ICR mouse liver at 370 kBq/100 ul, iv at 2 mins by gamma-counting analysis; assay type: ADME, organism-based; settings: in vivo; summary of the method: as §2
[16] = tested on: Liver; experiment: Drug uptake in ICR mouse liver at 370 kBq/100 ul, iv at 10 mins by gamma-counting analysis; assay type: ADME, organism-based; settings: in vivo; summary of the method: as §2
[17] = tested on: Heart; experiment: Drug uptake in ICR mouse heart at 370 kBq/100 ul, iv at 60 mins by gamma-counting analysis; assay type: ADME, organism-based; settings: in vivo, 1 h; summary of the method: as §2
[18] = tested on: Heart; experiment: Drug uptake in ICR mouse heart at 370 kBq/100 ul, iv at 30 mins by gamma-counting analysis; assay type: ADME, organism-based; settings: in vivo, 0.5 h; summary of the method: as §2
[19] = tested on: Heart; experiment: Drug uptake in ICR mouse heart at 370 kBq/100 ul, iv at 10 mins by gamma-counting analysis; assay type: ADME, organism-based; settings: in vivo; summary of the method: as §2
[20] = tested on: Brain; experiment: Drug uptake in ICR mouse brain at 370 kBq/100 ul, iv at 60 mins by gamma-counting analysis; assay type: ADME, organism-based; settings: in vivo, 1 h; summary of the method: as §2
[21] = tested on: Heart; experiment: Drug uptake in ICR mouse heart at 370 kBq/100 ul, iv at 2 mins by gamma-counting analysis; assay type: ADME, organism-based; settings: in vivo; summary of the method: as §2
[22] = tested on: Brain; experiment: Drug uptake in ICR mouse brain at 370 kBq/100 ul, iv at 30 mins by gamma-counting analysis; assay type: ADME, organism-based; settings: in vivo, 0.5 h; summary of the method: as §2
[23] = tested on: Blood; experiment: Drug uptake in ICR mouse blood at 370 kBq/100 ul, iv at 30 mins by gamma-counting analysis; assay type: ADME, organism-based; settings: in vivo, 0.5 h; summary of the method: as §2
[24] = tested on: Blood; experiment: Drug uptake in ICR mouse blood at 370 kBq/100 ul, iv at 60 mins by gamma-counting analysis; assay type: ADME, organism-based; settings: in vivo, 1 h; summary of the method: as §2
[25] = tested on: Blood; experiment: Drug uptake in ICR mouse blood at 370 kBq/100 ul, iv at 10 mins by gamma-counting analysis; assay type: ADME, organism-based; settings: in vivo; summary of the method: as §2
[26] = tested on: Brain; experiment: Drug uptake in wild type C57BL6 mouse brain at 370 KBq/100 ul after 1 hr by autoradiographic analysis; assay type: ADME, tissue-based; settings: in vitro
Summary of the method: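 Paraffin brain sections from 12-month-old male control C57BL6 mice were deparaffinized through xylene and graded ethanol, then held in PBS (0.2 M, pH 7.4) for 30 min. They were incubated with the ¹⁸F tracer (370 KBq per 100 μL) for 1 h at room temperature. Sections were washed in 40% EtOH, rinsed with water for 1 min, dried, and exposed to a phosphor plate for 2 h. The same sections were then stained with thioflavin S.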

[27] = Metabolic stability in mouse plasma at 1.85 MBq after 60 mins by HPLC analysis; assay type: ADME, cell-free; settings: read-out: Stability
Summary of the method: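 Purified tracer (1.85 MBq) was incubated with 100 μL mouse plasma at 37 °C for 2, 10, 30 and 60 min. Read-out was the percentage of activity remaining as intact tracer.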

[28] = n-Octanol-PBS buffer partition coefficient, log D of the compound at 1.5 MBq after 3 mins at pH 7.4; assay type: physicochemical
Summary of the method: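 The tracer was partitioned between n-octanol and PBS by vortexing for 3 min at room temperature, then centrifuged for 5 min at 3000 rpm. Samples of the octanol (50 μL) and aqueous (500 μL) layers were counted. log D is the log of the octanol/PBS counts-per-gram ratio. The octanol layer was repartitioned until values were consistent. Measured in triplicate and repeated three times.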

[29] = tested on: Brain; experiment: Drug uptake in wild type C57BL6 mouse brain at 19.2 MBq, iv after 30 mins by autoradiographic analysis; assay type: ADME, organism-based; settings: in vivo, 0.5 h
[30] = tested on: Brain; experiment: Ratio of drug uptake in brain at 2 mins to drug uptake in brain at 60 mins in ICR mouse at 370 KBq/100 ul, iv; assay type: ADME, organism-based; settings: in vivo
Summary of the method: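 Normal male ICR mice (5 weeks, about 20 g) received the ¹⁸F tracer in saline (370 KBq per 100 μL) by tail-vein injection. Groups of n = 5 were killed at 2, 10, 30 and 60 min. Organs were removed, weighed and γ-counted against diluted aliquots of the injectate, giving % dose per gram. Stomach and intestine were expressed per organ. The brain ratio is 2 min/60 min uptake. Values are mean ± SD.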

[31] = tested on: Bone; experiment: Drug uptake in ICR mouse bone at 370 kBq/100 ul, iv at 60 mins by gamma-counting analysis; assay type: ADME, organism-based, Bone element; settings: in vivo, 1 h; summary of the method: as §2
[32] = tested on: Bone; experiment: Drug uptake in ICR mouse bone at 370 kBq/100 ul, iv at 30 mins by gamma-counting analysis; assay type: ADME, organism-based, Bone element; settings: in vivo, 0.5 h; summary of the method: as §2
[33] = tested on: Bone; experiment: Drug uptake in ICR mouse bone at 370 kBq/100 ul, iv at 2 mins by gamma-counting analysis; assay type: ADME, organism-based, Bone element; settings: in vivo; summary of the method: as §2
[34] = tested on: Bone; experiment: Drug uptake in ICR mouse bone at 370 kBq/100 ul, iv at 10 mins by gamma-counting analysis; assay type: ADME, organism-based, Bone element; settings: in vivo; summary of the method: as §2
[35] = tested on: Intestine; experiment: Drug uptake in ICR mouse intestine assessed per organ at 370 kBq/100 ul, iv at 60 mins by gamma-counting analysis; assay type: ADME, organism-based; settings: in vivo, 1 h; summary of the method: as §1

Drug uptake [1]: 33.66 %ID
Drug uptake [2]: 9.87 %ID
Drug uptake [3]: 3.11 %ID
Drug uptake [4]: 5.59 %ID
Drug uptake [5]: 3.24 %ID
Drug uptake [6]: 3.04 % ID/g
Drug uptake [7]: 2.17 % ID/g
Drug uptake [8]: 3.52 % ID/g
Drug uptake [9]: 2.57 % ID/g
Drug uptake [10]: 7.45 % ID/g
Drug uptake [11]: 2.8 % ID/g
Drug uptake [12]: 1.64 % ID/g
Drug uptake [13]: 1.63 % ID/g
Drug uptake [14]: 2.64 % ID/g
Drug uptake [15]: 10.48 % ID/g
Drug uptake [16]: 8.5 % ID/g
Drug uptake [17]: 2.05 % ID/g
Drug uptake [18]: 1.84 % ID/g
Drug uptake [19]: 2.34 % ID/g
Drug uptake [20]: 1.55 % ID/g
Drug uptake [21]: 4.66 % ID/g
Drug uptake [22]: 1.69 % ID/g
Drug uptake [23]: 2.55 % ID/g
Drug uptake [24]: 3.2 % ID/g
Drug uptake [25]: 2.55 % ID/g
Drug uptake [26]: Not Active
remaining at 1 h, 1.85 MBq [27]: > 95%
logD at 0.05 h [28]: 3.52
Drug uptake [29]: Not Active
Ratio [30]: 4.66
Drug uptake [31]: 2.37 % ID/g
Drug uptake [32]: 2.34 % ID/g
Drug uptake [33]: 1.18 % ID/g
Drug uptake [34]: 1.11 % ID/g
Drug uptake [35]: 39.05 %ID
Compound: CNc1ccc(-c2nc3cc(OCC[18F])ccc3o2)cn1
